Reference: ChEMBL document CHEMBL3822431, “Hydroxychalcone inhibitors of Streptococcus mutans glucosyl transferases and biofilms as potential anticaries agents” (Bioorg Med Chem Lett, 2016)
The source made the active and inactive calls. The rule behind the calls is not given here.

Assays:
[1] = molecular target: T1, Glucosyltransferase-S (Streptococcus mutans serotype c (strain ATCC 700610 / UA159)) (UniProt P49331); assay: Inhibition of Wild-type Streptococcus mutans UA159 glucosyltransferase D at 50 uM by coomassie blue staining based SDS-PAGE method
T1 sequence (whole entry): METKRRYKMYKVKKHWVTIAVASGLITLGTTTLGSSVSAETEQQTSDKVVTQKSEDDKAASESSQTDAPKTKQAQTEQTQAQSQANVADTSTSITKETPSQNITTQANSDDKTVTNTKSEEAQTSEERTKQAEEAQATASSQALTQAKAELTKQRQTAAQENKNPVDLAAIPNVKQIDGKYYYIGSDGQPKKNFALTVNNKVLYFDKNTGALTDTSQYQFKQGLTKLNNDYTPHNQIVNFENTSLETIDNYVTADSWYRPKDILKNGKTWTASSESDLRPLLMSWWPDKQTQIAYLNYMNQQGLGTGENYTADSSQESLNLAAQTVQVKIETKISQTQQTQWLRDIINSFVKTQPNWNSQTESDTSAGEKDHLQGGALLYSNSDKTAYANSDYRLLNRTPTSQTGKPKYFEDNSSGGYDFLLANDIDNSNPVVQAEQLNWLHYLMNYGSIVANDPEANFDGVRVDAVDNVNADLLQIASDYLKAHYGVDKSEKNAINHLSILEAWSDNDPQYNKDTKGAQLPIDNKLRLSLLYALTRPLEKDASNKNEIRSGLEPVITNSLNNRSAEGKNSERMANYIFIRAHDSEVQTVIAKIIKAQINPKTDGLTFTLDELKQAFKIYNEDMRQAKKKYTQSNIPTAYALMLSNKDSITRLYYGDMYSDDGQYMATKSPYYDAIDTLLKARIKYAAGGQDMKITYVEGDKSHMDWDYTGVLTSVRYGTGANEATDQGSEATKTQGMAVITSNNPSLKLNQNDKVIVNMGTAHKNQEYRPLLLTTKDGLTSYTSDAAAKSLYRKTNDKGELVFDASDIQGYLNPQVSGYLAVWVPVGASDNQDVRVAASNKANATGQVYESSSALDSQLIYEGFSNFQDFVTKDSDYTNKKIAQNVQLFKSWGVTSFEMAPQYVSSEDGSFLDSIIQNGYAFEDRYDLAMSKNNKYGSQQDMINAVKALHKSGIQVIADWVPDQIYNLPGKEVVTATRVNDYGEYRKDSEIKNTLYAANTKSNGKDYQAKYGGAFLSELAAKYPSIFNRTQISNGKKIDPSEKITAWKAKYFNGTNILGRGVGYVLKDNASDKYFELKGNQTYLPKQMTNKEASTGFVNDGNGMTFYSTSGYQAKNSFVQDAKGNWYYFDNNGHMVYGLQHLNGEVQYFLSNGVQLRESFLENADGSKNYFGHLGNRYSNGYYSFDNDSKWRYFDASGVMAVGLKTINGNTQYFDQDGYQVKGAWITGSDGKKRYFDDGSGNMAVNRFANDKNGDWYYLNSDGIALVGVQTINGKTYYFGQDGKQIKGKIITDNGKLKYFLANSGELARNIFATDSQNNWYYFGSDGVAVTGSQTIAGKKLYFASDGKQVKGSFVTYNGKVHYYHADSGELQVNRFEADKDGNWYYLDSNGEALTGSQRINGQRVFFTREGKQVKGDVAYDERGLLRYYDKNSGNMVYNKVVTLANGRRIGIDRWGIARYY
Outline: (§1)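 Compound (50 µM) added to overnight S. mutans UA159 wild-type cultures; Gtfs collected and concentrated from supernatants, run on SDS-PAGE in duplicate; one gel Coomassie blue stained for protein levels.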

[2] = molecular target: T2, Glucosyltransferase-SI (Streptococcus mutans serotype c (strain ATCC 700610 / UA159)) (UniProt P13470); assay: Inhibition of Wild-type Streptococcus mutans UA159 glucosyltransferase C at 50 uM by coomassie blue staining based SDS-PAGE method; outline: as §1
T2 sequence (whole entry): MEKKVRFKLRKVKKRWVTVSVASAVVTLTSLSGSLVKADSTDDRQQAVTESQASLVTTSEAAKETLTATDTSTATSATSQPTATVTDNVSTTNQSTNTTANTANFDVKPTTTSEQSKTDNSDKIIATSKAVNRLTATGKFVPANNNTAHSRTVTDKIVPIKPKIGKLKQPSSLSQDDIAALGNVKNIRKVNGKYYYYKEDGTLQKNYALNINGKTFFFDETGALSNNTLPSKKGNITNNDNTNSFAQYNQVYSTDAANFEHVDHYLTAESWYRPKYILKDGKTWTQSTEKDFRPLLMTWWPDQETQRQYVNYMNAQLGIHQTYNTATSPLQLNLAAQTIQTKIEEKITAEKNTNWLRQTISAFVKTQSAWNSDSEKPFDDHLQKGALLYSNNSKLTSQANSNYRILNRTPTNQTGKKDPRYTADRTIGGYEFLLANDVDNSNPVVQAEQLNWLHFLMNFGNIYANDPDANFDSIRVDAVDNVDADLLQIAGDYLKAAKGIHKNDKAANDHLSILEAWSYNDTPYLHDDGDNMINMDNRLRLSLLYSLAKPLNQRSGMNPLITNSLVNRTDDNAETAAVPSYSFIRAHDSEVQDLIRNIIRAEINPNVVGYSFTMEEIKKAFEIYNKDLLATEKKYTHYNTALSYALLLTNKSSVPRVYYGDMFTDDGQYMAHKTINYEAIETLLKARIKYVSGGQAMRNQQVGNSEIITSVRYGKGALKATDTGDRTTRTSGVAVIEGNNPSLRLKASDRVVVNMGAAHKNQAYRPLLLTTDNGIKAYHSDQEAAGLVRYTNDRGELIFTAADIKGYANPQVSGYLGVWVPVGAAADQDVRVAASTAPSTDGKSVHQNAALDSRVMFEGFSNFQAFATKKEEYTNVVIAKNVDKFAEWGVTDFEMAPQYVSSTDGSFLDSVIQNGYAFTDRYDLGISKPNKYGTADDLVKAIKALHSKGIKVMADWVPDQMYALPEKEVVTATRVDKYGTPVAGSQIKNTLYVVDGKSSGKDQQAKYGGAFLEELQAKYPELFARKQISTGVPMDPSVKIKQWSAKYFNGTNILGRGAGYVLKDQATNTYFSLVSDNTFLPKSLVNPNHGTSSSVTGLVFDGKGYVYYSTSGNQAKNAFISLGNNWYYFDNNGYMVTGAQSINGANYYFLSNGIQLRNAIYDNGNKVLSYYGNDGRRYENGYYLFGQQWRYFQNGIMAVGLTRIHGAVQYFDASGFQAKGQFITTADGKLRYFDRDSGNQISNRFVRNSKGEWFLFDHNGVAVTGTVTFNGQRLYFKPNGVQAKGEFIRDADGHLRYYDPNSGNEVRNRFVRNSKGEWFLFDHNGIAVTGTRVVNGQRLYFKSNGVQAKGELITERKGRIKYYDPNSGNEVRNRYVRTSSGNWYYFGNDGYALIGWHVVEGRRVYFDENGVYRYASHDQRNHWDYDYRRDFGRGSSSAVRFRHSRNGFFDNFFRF

Row | SMILES | inhibition [1] | inhibition [2]
1 | O=C(/C=C/c1cc(O)c(O)cc1O)c1ccccc1O (stereo in doubt; 18c) | Active | Active
2 | O=C(/C=C\c1ccc(O)cc1O)c1cccc(O)c1 | Active | Active
3 | O=C(/C=C/c1ccc(O)cc1O)c1cccc(O)c1 (stereo in doubt; 9a) | Active | Active

Further lines, results first:

Row | inhibition [1] | inhibition [2] | SMILES
4 | Active | Active | O=C(/C=C\c1ccc(O)cc1O)c1ccc(O)cc1
5 | Active | Active | O=C(/C=C/c1ccc(O)cc1O)c1ccc(O)cc1
